The source made the active and inactive calls. The rule behind the calls is not given here.
How the values were obtained:
Mus musculus [1] = test: Anticonvulsant activity in Albino mouse at 100 mg/kg, ip after 0.5 hrs by MES assay; assay type: functional, organism-based; set-up: dose 100 mg/kg
Method in brief: (§1)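 Mice given compound ip at 30, 100 and 300 mg/kg in 30% polyethylene glycol 400 and 10% water, 0.01 mL/g body weight. Three animals per dose. Maximal electroshock (MES) or pentylenetetrazol (PTZ) seizure tests were run 0.5 and 4 h after dosing, and animals protected were counted.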

[2] = (§2) Neurotoxicity in intraperitoneally dosed Albino mouse by RotoRod test; assay type: toxicity, organism-based; settings: Albino, in vivo, ip
Method in brief: (§3)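 Median neurotoxic dose in albino mice given compound ip in 30% PEG 400 and 10% water, at the time of peak effect. Six animals per dose were tested on RotoRod and the percentage showing minimal neurotoxicity was recorded. Where TD50 could not be completed, the highest dose tested is reported.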

Mus musculus [3] = test: as §2; assay type: toxicity, organism-based; settings: in vivo, ip; method in brief: as §3
Mus musculus [4] = test: Neurotoxicity in Albino mouse at 30 mg/kg, ip after 4 hrs by RotoRod test; assay type: toxicity, organism-based; set-up: dose 30 mg/kg, route intraperitoneal; settings: in vivo
Method in brief: (§4)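 RotoRod neurotoxicity screen in mice dosed ip at 30, 100 and 300 mg/kg, in vehicle of 30% PEG 400 and 10% water (0.01 mL/g). Three animals per dose, tested 0.5 and 4 h after administration. Affected animals were scored per group.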

Mus musculus [5] = test: Anticonvulsant activity in Albino mouse at 30 mg/kg, ip after 4 hrs by PTZ assay; assay type: functional, organism-based; set-up: dose 30 mg/kg; method in brief: as §1
Mus musculus [6] = test: Neurotoxicity in Albino mouse at 100 mg/kg, ip after 0.5 hrs by RotoRod test; assay type: toxicity, organism-based; set-up: dose 100 mg/kg, route intraperitoneal; settings: in vivo; method in brief: as §4
Mus musculus [7] = test: Anticonvulsant activity in Albino mouse at 100 mg/kg, ip after 4 hrs by MES assay; assay type: functional, organism-based; set-up: dose 100 mg/kg; method in brief: as §1
Mus musculus [8] = test: Anticonvulsant activity in Albino mouse at 100 mg/kg, ip after 4 hrs by PTZ assay; assay type: functional, organism-based; set-up: dose 100 mg/kg; method in brief: as §1
Mus musculus [9] = test: Neurotoxicity in intraperitoneally dosed Albino mouse at 362 umol/kg by RotoRod test; assay type: toxicity, organism-based; settings: in vivo, ip; method in brief: as §3
Mus musculus [10] = test: Neurotoxicity in Albino mouse at 100 mg/kg, ip after 4 hrs by RotoRod test; assay type: toxicity, organism-based; set-up: dose 100 mg/kg, route intraperitoneal; settings: in vivo; method in brief: as §4
Mus musculus [11] = test: Anticonvulsant activity in Albino mouse at 100 mg/kg, ip after 0.5 hrs by PTZ assay; assay type: functional, organism-based; set-up: dose 100 mg/kg; method in brief: as §1
Mus musculus [12] = test: Neurotoxicity in Albino mouse at 30 mg/kg, ip after 0.5 hrs by RotoRod test; assay type: toxicity, organism-based; set-up: dose 30 mg/kg, route intraperitoneal; settings: in vivo; method in brief: as §4
Mus musculus [13] = test: Anticonvulsant activity in Albino mouse at 30 mg/kg, ip after 0.5 hrs by PTZ assay; assay type: functional, organism-based; set-up: dose 30 mg/kg; method in brief: as §1
Mus musculus [14] = organism: Mus musculus; test: Protective index, ratio of TD50 against Albino mouse to ED50 for Albino mouse; assay type: functional
Mus musculus [15] = test: Anticonvulsant activity assessed as time of peak effect in intraperitoneally dosed Albino mouse by MES assay; assay type: functional
Method in brief: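 Phase II quantification in albino mice (ip; 30% PEG 400 and 10% water vehicle). Time of peak effect was determined first. Groups of six mice then received different doses at that time. MES ED50 is the dose protecting 50% of animals, in µmol/kg.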

Mus musculus [16] = test: Anticonvulsant activity in intraperitoneally dosed Albino mouse at 362 umol/kg by PTZ assay; assay type: functional, organism-based
Method in brief: (§5)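 Phase II PTZ test in albino mice dosed ip (30% PEG 400 and 10% water), at the predetermined time of peak effect, in groups of six animals.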

Mus musculus [17] = test: Anticonvulsant activity in Albino mouse at 30 mg/kg, ip after 4 hrs by MES assay; assay type: functional, organism-based; set-up: dose 30 mg/kg; method in brief: as §1
Mus musculus [18] = test: Neurotoxicity in intraperitoneally dosed Albino mouse at 385 umol/kg by RotoRod test; assay type: toxicity, organism-based; settings: in vivo, ip; method in brief: as §3
Mus musculus [19] = test: Anticonvulsant activity in intraperitoneally dosed Albino mouse at 385 umol/kg by PTZ assay; assay type: functional, organism-based; method in brief: as §5

O=S(=O)(NCc1ccccc1)NCc1ccccc1 [BENZYL(BENZYLSULFAMOYL)AMINE]
Activity (Mus musculus [1]): Active | TD50 [2]: > 362 µmol/kg | Activity (Mus musculus [3]): 0% | Activity (Mus musculus [4]): Non-toxic | Activity (Mus musculus [5]): inactive | Activity (Mus musculus [6]): Non-toxic | Activity (Mus musculus [7]): inactive | Activity (Mus musculus [8]): inactive | Activity (Mus musculus [9]): 0% | Activity (Mus musculus [10]): Non-toxic | Activity (Mus musculus [11]): inactive | Activity (Mus musculus [12]): Non-toxic | Activity (Mus musculus [13]): inactive | PI (Mus musculus [14]): >1.5 | Activity (Mus musculus [15]): 2 h | Activity (Mus musculus [16]): inactive | Activity (Mus musculus [17]): inactive

O=S(=O)(NC1CCCCC1)NC1CCCCC1
TD50 [2]: > 385 µmol/kg | Activity (Mus musculus [3]): 0% | Activity (Mus musculus [4]): Non-toxic | Activity (Mus musculus [5]): inactive | Activity (Mus musculus [6]): Non-toxic | Activity (Mus musculus [7]): inactive | Activity (Mus musculus [18]): 0% | Activity (Mus musculus [8]): inactive | Activity (Mus musculus [10]): Non-toxic | Activity (Mus musculus [11]): inactive | Activity (Mus musculus [12]): Non-toxic | Activity (Mus musculus [13]): inactive | PI (Mus musculus [14]): >2.5 | Activity (Mus musculus [15]): 0.5 h | Activity (Mus musculus [19]): inactive | Activity (Mus musculus [17]): inactive

From ChEMBL document CHEMBL1143719, “Design, synthesis, and anticonvulsant activity of some sulfamides” (Bioorg Med Chem, 2007)
